Source: ChEMBL document CHEMBL1933033, “Cytotoxic withanolide constituents of Physalis longifolia” (J Nat Prod, 2011)

Legend:
[1] = Cytotoxicity against human JMAR cells after 72 hrs by MTS assay; format: functional, cell-based
Outline: (§1)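 MTS viability assay on HNSCC (JMAR, MDA-1986), melanoma (B16F10, SKMEL-28) and normal fetal fibroblast (MRC-5) cells. Pure compounds tested at ten concentrations from 50 nM to 20 μM. IC50 values derived from the concentration series.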

SK-MEL-28 = assay: Cytotoxicity against human SK-MEL-28 cells after 72 hrs by MTS assay; format: functional, cell-based; conditions: SK-MEL-28, 72 h; outline: as §1
[2] = Cytotoxicity against human […] cells after 72 hrs by MTS assay; format: cell-based; outline: as §1
[3] = Cytotoxicity against human MDA1986 cells after 72 hrs by MTS assay; format: functional, cell-based; conditions: MDA1986, 72 h; outline: as §1
B16-F10 = assay: Cytotoxicity against mouse B16F10 cells after 72 hrs by MTS assay; format: functional, cell-based; conditions: B16-F10, 72 h; outline: as §1

| Compound | IC50 [1] | IC50 (SK-MEL-28) | IC50 [2] | IC50 [3] | IC50 (B16-F10) |
| --- | --- | --- | --- | --- | --- |
| CC1=C(CO)C(=O)O[C@@H]([C@@H](C)[C@H]2CC[C@H]3[C@@H]4C[C@H]5O[C@]56[C@@H](O)C=CC(=O)[C@]6(CO)[C@H]4CC[C@]23C)C1 | 5.3 µM | 5.1 µM | > 10 µM | 3.3 µM | > 10 µM |
| CC(=O)OCC1=C(C)C[C@H]([C@@H](C)[C@H]2CC[C@H]3[C@@H]4C[C@H]5O[C@]56[C@@H](OC(C)=O)C=CC(=O)[C@]6(COC(C)=O)[C@H]4CC[C@]23C)OC1=O | 0.16 µM | 0.54 µM | 0.58 µM | 0.91 µM | 0.067 µM |
| CC(=O)OCC1=C(C)C[C@H]([C@@H](C)[C@H]2CC[C@H]3[C@@H]4C[C@H]5O[C@]56[C@@H](OC(C)=O)C=CC(=O)[C@]6(CO)[C@H]4CC[C@]23C)OC1=O | 0.14 µM | 0.81 µM | 0.41 µM | 2.2 µM | 0.098 µM |
| CC(=O)OC[C@]12C(=O)C=C[C@H](OC(C)=O)[C@]13O[C@@H]3C[C@H]1[C@@H]3CC[C@H]([C@H](C)[C@H]4CC(C)=C(C)C(=O)O4)[C@@]3(C)CC[C@@H]12 | 0.24 µM | 0.27 µM | 0.51 µM | 0.11 µM | 0.13 µM |
| CC(=O)OC[C@]12C(=O)C=C[C@H](O)[C@]13O[C@@H]3C[C@H]1[C@@H]3CC[C@H]([C@H](C)[C@H]4CC(C)=C(C)C(=O)O4)[C@@]3(C)CC[C@@H]12 | 0.12 µM | 0.64 µM | 0.16 µM | 0.49 µM | 0.19 µM |
| CC1=C(CO)C(=O)O[C@@H]([C@@H](C)[C@H]2CC[C@H]3[C@@H]4C[C@H]5O[C@]56[C@@H](O)C=CC(=O)[C@]6(CO)[C@H]4[C@@H](O)C[C@]23C)C1 | 0.77 µM | 3 µM | 3.6 µM | 2.6 µM | 0.49 µM |
| CO[C@H]1CC(=O)[C@]2(C)[C@H]3CC[C@]4(C)[C@@H]([C@H](C)[C@H]5CC(C)=C(CO)C(=O)O5)CC[C@H]4[C@@H]3C[C@H]3O[C@]32[C@H]1O | > 10 µM | > 10 µM | > 10 µM | > 10 µM | > 10 µM |
| CC1=C(CO)C(=O)O[C@@H]([C@@H](C)[C@H]2CC[C@H]3[C@@H]4C[C@H]5O[C@]56[C@@H](O)CCC(=O)[C@]6(C)[C@H]4CC[C@]23C)C1 | > 10 µM | > 10 µM | > 10 µM | > 10 µM | > 10 µM |
| CC1=C(CO)C(=O)O[C@@H]([C@@H](C)[C@H]2CC[C@H]3[C@@H]4C[C@@H]5O[C@@H]6CC(=O)[C@](C)([C@H]4CC[C@]23C)[C@@]5(O)[C@H]6O)C1 | > 10 µM | > 10 µM | > 10 µM | > 10 µM | > 10 µM |
| CC1=C(CO)C(=O)O[C@@H]([C@@H](C)[C@H]2CC[C@H]3[C@@H]4C[C@H]5O[C@]56[C@@H](O)[C@@H](OS(=O)(=O)O)CC(=O)[C@]6(C)[C@H]4CC[C@]23C)C1 | 0.48 µM | 5.1 µM | 1.4 µM | 0.27 µM | 0.18 µM |
| CC1=C(CO[C@@H]2O[C@H](CO)[C@@H](O)[C@H](O)[C@H]2O)C(=O)O[C@@H]([C@@H](C)[C@H]2CC[C@H]3[C@@H]4C[C@H]5O[C@]56[C@@H](O)C=CC(=O)[C@]6(C)[C@H]4CC[C@]23C)C1 [SITOINDOSIDE IX] | 4.2 µM | 8.3 µM | 5.2 µM | > 10 µM | 3.7 µM |
| CC1=C(CO)C(=O)O[C@@H]([C@@H](C)[C@H]2CC[C@H]3[C@@H]4C[C@H]5O[C@]56[C@@H](O)[C@@H](O)CC(=O)[C@]6(C)[C@H]4CC[C@]23C)C1 [VISCOSALACTONE B] | > 10 µM | > 10 µM | > 10 µM | > 10 µM | > 10 µM |
| CC1=C(CO)C(=O)O[C@@H]([C@@H](C)[C@H]2CC[C@H]3[C@@H]4C[C@H]5O[C@]56[C@@H](O)C=CC(=O)[C@]6(C)[C@H]4CC[C@]23C)C1 [WITHAFERIN A] | 2 µM | 4 µM | 0.2 µM | 0.8 µM | 0.29 µM |
| CC1=C(C)C(=O)O[C@@H]([C@@H](C)[C@H]2CC[C@H]3[C@@H]4C[C@H]5O[C@]56[C@@H](O)C=CC(=O)[C@]6(CO)[C@H]4CC[C@]23C)C1 [WITHALONGOLIDE B] | 0.17 µM | 3.9 µM | 0.4 µM | 1.3 µM | 0.2 µM |
| CO[C@H]1CC(=O)[C@]2(CO)[C@H]3CC[C@]4(C)[C@@H]([C@H](C)[C@H]5CC(C)=C(CO)C(=O)O5)CC[C@H]4[C@@H]3C[C@H]3O[C@]32[C@H]1O [WITHALONGOLIDE D] | 4.7 µM | 9.3 µM | 6.5 µM | > 10 µM | 3.2 µM |
| CO[C@H]1CC(=O)[C@]2(C)[C@@H]3[C@@H](C[C@H]4O[C@]42[C@H]1O)[C@@H]1CC[C@H]([C@H](C)[C@H]2CC(C)=C(CO)C(=O)O2)[C@@]1(C)C[C@@H]3O [WITHALONGOLIDE E] | > 10 µM | > 10 µM | 7.3 µM | 8.3 µM | 5.6 µM |
| CC1=C(CO)C(=O)O[C@@H]([C@@H](C)[C@H]2CC[C@H]3[C@@H]4CC=C5C=CC(=O)[C@]5(C)[C@H]4CC[C@]23C)C1 [WITHALONGOLIDE F] | > 10 µM | > 10 µM | > 10 µM | > 10 µM | > 10 µM |
| CC1=C(CO)C(=O)O[C@@H]([C@@H](C)[C@H]2CC[C@H]3[C@@H]4C[C@H]5O[C@]56[C@@H](O)[C@@H](OS(=O)(=O)O)CC(=O)[C@]6(CO)[C@H]4CC[C@]23C)C1 [WITHALONGOLIDE G] | 2.3 µM | 4.8 µM | 3.3 µM | 2 µM | 1.3 µM |
| CC1=C(CO[C@@H]2O[C@H](CO)[C@@H](O[C@@H]3O[C@@H](C)[C@H](O)[C@@H](O)[C@H]3O)[C@H](O)[C@H]2O)C(=O)O[C@@H]([C@@H](C)[C@H]2CC[C@H]3[C@@H]4C[C@H]5O[C@]56[C@@H](O)C=CC(=O)[C@]6(C)[C@H]4CC[C@]23C)C1 [WITHALONGOLIDE H] | 8.2 µM | > 10 µM | 8.7 µM | 8.1 µM | > 10 µM |
| CC1=C(CO)C(=O)O[C@@H]([C@@H](C)[C@H]2CC[C@H]3[C@@H]4CC=C5C[C@@H](O[C@@H]6O[C@H](CO)[C@@H](O)[C@H](O)[C@H]6O)CC(=O)[C@]5(CO)[C@H]4CC[C@]23C)C1 [WITHALONGOLIDE I] | > 10 µM | > 10 µM | > 10 µM | > 10 µM | > 10 µM |
| CC1=C(CO[C@@H]2O[C@H](CO)[C@@H](O)[C@H](O)[C@H]2O)C[C@H]([C@@H](C)[C@H]2CC[C@H]3[C@@H]4CC=C5C[C@@H](O)C[C@H](O)[C@]5(CO)[C@H]4CC[C@]23C)OC1=O [WITHALONGOLIDE J] | > 10 µM | > 10 µM | > 10 µM | > 10 µM | > 10 µM |
| CC1=C(CO[C@@H]2O[C@H](CO)[C@@H](O)[C@H](O)[C@H]2O)C[C@H]([C@@H](C)[C@H]2CC[C@H]3[C@@H]4C[C@H](O)C5=C(C(=O)C[C@H](O)C5)[C@H]4CC[C@]23C)OC1=O [WITHALONGOLIDE L] | > 10 µM | > 10 µM | > 10 µM | > 10 µM | > 10 µM |
| CC1=C(CO[C@@H]2O[C@H](CO)[C@@H](O)[C@H](O)[C@H]2O)C[C@H]([C@@H](C)[C@H]2CC[C@H]3[C@@H]4CCC5=C(C(=O)C[C@H](O)C5)[C@H]4CC[C@]23C)OC1=O [WITHALONGOLIDE M] | > 10 µM | > 10 µM | > 10 µM | > 10 µM | > 10 µM |
| CC1=C(CO[C@@H]2O[C@H](CO)[C@@H](O)[C@H](O)[C@H]2O)C[C@H]([C@@H](C)[C@H]2CC[C@H]3[C@@H]4CC(=O)C5=C(CC[C@@H](O)C5)[C@H]4CC[C@]23C)OC1=O [WITHALONGOLIDE N] | > 10 µM | > 10 µM | > 10 µM | > 10 µM | > 10 µM |
| CC1=C(CO[C@@H]2O[C@H](CO)[C@@H](O)[C@H](O)[C@H]2O)C[C@H]([C@@H](C)[C@H]2CC[C@H]3[C@@H]4C[C@H](O)c5cccc(O)c5[C@H]4CC[C@]23C)OC1=O [WITHALONGOLIDESAPONIN] | > 10 µM | > 10 µM | > 10 µM | > 10 µM | > 10 µM |
